Activity calls are given as the source filed them.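 How the source made its calls: active means inhibition of 30% or more at any tested concentration; inactive means the rest.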
target: M18 aspartyl aminopeptidase (Plasmodium falciparum 3D7); assay: inhibition of malaria M18 aspartyl aminopeptidase – biochemical, QFRET, H-Glu-NHMec substrate, set 1, dose response (AID 602222); details: recombinant PfM18AAP, H-Glu-NHMec fluorogenic substrate cleavage
Procedure, shortened: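 Times: 90 min reaction at room temperature; Material: PFM18AAP, purified recombinant M18 aspartyl aminopeptidase of Plasmodium falciparum; Amount: enzyme 5 µg/mL final; Compound: 10 concentrations, 1:2 steps, top 100 µM; Benchmarks: full reaction and no-enzyme wells; Signal: NHMec release measured fluorometrically; Also added: H-Glu-NHMec substrate, 0.1 mM final; Repeats: triplicate.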

| IC50 | SMILES |
| --- | --- |
| 13.3 µM | CN1CCN(CCCc2ccc(O)c(O)c2)CC1 |
| 13.1 µM | Oc1ccc(-c2csc(NC3CCCC3)n2)cc1O |
| 9.37 µM | CN1CCN(c2nc(-c3ccc(O)c(O)c3)cs2)CC1 |
| 16.6 µM | CCc1ccc(NC(=O)Cc2nc(-c3ccc(O)c(O)c3)cs2)cc1 |
| 6.43 µM | Oc1ccc(-c2csc(Nc3ncccn3)n2)cc1O |
| 4.3 µM | Oc1ccc(CCNc2c3ccccc3nc3ccccc23)cc1O |
| 27.1 µM | CN1CCN(CCc2ccc(O)c(O)c2)CC1 |
| 7.33 µM | Oc1ccc(CCNc2ccnc3ccccc23)cc1O |

same assay, conditions: recombinant PfM18AAP, H-Glu-NHMec fluorogenic substrate cleavage; at 100 µM (top of the series)

| inhibition | SMILES |
| --- | --- |
| inactive | COc1ccc(CCCN2CCN(C)CC2)cc1OC |
| inactive | COc1ccc(CCNC(c2ccccc2)c2ccccc2)cc1OC |

— PubChem BioAssay AID602222 (Southern Research Specialized Biocontainment Screening …, 2012)
